# Experimental data: ChEMBL document CHEMBL3259762, “Synthesis of novel 1,2,3-triazole derivatives of isoniazid and their in vitro and in vivo antimycobacterial activity evaluation” (Eur J Med Chem, 2014)
# The source made the active and inactive calls. The rule behind the calls is not given here.
# Key:
# [1] = test system: Mycobacterium tuberculosis; test: Antimycobacterial activity against Mycobacterium tuberculosis H37Rv ATCC 27294 after 14 days by microscopy; type: functional; conditions: H37Rv ATCC 27294, 336 h
# Outline: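 2-fold serial dilutions of compounds (from DMSO stocks), 50 to 0.195 µM final, in 7H9 broth with 0.05% Tween 80, 0.2% glycerol and ADS. Inoculum is a culture grown to A600 0.2 and diluted 1:1000. Incubated at 37 C for 14 days. MIC99 (99% growth inhibition) read macroscopically with an inverted plate reader. Done in triplicate.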
# THP-1 = test: Cytotoxicity against human THP1 cells; type: cell-based
# [2] = test system: Mycobacterium tuberculosis; test: Antimycobacterial activity against Mycobacterium tuberculosis H37Rv ATCC 27294 infected in Balb/c mouse assessed as reduction in bacterial load in spleen at 100 mg/kg, po qd administered five days in a week starting 2 weeks post challenge measured after 10 weeks relative to untreated control; type: functional
# Outline: (§1)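 Balb/c mice of either sex (25-30 g) infected by aerosol in an inhalation chamber, about 1000 bacilli/lung. Oral gavage once daily, 5 days/week, starting 2 weeks post-infection. DMSO and untreated groups as controls. N = 5/group, killed at 3, 6 and 10 weeks of therapy. Lung or spleen homogenates in saline plated in duplicate on 7H11 agar, 37 C for 3–4 weeks. Read-out is log10 CFU/organ.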
# [3] = test system: Mycobacterium tuberculosis; test: Antimycobacterial activity against Mycobacterium tuberculosis H37Rv ATCC 27294 infected in Balb/c mouse assessed as reduction in bacterial load in lung at 100 mg/kg, po qd administered five days in a week starting 2 weeks post challenge measured after 10 weeks relative to untreated control; type: functional; outline: as §1
# [4] = test system: Mycobacterium tuberculosis; test: Antimycobacterial activity against Mycobacterium tuberculosis H37Rv ATCC 27294 infected in Balb/c mouse assessed as reduction in bacterial load in spleen at 100 mg/kg, po qd administered five days in a week starting 2 weeks post challenge measured after 6 weeks relative to untreated control; type: functional; outline: as §1
# [5] = test system: Mycobacterium tuberculosis; test: Antimycobacterial activity against Mycobacterium tuberculosis H37Rv ATCC 27294 infected in Balb/c mouse assessed as reduction in bacterial load in lung at 100 mg/kg, po qd administered five days in a week starting 2 weeks post challenge measured after 6 weeks relative to untreated control; type: functional; outline: as §1
# [6] = test system: Mycobacterium tuberculosis; test: Antimycobacterial activity against Mycobacterium tuberculosis H37Rv ATCC 27294 infected in Balb/c mouse assessed as reduction in bacterial load in spleen at 100 mg/kg, po qd administered five days in a week starting 2 weeks post challenge measured after 3 weeks relative to untreated control; type: functional; outline: as §1
# [7] = test system: Mycobacterium tuberculosis; test: Antimycobacterial activity against Mycobacterium tuberculosis H37Rv ATCC 27294 infected in Balb/c mouse assessed as reduction in bacterial load in lung at 100 mg/kg, po qd administered five days in a week starting 2 weeks post challenge measured after 3 weeks relative to untreated control; type: functional; outline: as §1
# [8] = test system: Mycobacterium tuberculosis; test: Antimycobacterial activity against Mycobacterium tuberculosis H37Rv ATCC 27294 infected in Balb/c mouse assessed as reduction in bacterial load in spleen at 25 mg/kg, po qd administered five days in a week starting 2 weeks post challenge measured after 10 weeks relative to untreated control; type: functional; outline: as §1
# [9] = test system: Mycobacterium tuberculosis; test: Antimycobacterial activity against Mycobacterium tuberculosis H37Rv ATCC 27294 infected in Balb/c mouse assessed as reduction in bacterial load in spleen at 50 mg/kg, po qd administered five days in a week starting 2 weeks post challenge measured after 6 weeks relative to DMSO-treated control; type: functional; outline: as §1
# [10] = test system: Mycobacterium tuberculosis; test: Antimycobacterial activity against Mycobacterium tuberculosis H37Rv ATCC 27294 infected in Balb/c mouse assessed as reduction in bacterial load in lung at 50 mg/kg, po qd administered five days in a week starting 2 weeks post challenge measured after 3 to 10 weeks relative to untreated control; type: functional, organism-based; set-up: dose 50 mg/kg; outline: as §1
# [11] = test system: Mycobacterium tuberculosis; test: Antimycobacterial activity against Mycobacterium tuberculosis H37Rv ATCC 27294 infected in Balb/c mouse assessed as reduction in bacterial load in lung at 25 mg/kg, po qd administered five days in a week starting 2 weeks post challenge measured after 3 to 10 weeks relative to untreated control; type: functional, organism-based; set-up: dose 25 mg/kg; outline: as §1
# [12] = test system: Mycobacterium tuberculosis; test: Ratio of isoniazid MIC99 to compound MIC99 for Mycobacterium tuberculosis H37Rv ATCC 27294 after 14 days by microscopy; type: functional
# [13] = test system: Mycobacterium tuberculosis; test: Antimycobacterial activity against Mycobacterium tuberculosis H37Rv ATCC 27294 infected in Balb/c mouse assessed as reduction in bacterial load in lung at 100 mg/kg, po qd administered five days in a week starting 2 weeks post challenge measured after 3 weeks relative to DMSO-treated control; type: functional; outline: as §1
# [14] = test system: Mycobacterium tuberculosis; test: Antimycobacterial activity against Mycobacterium tuberculosis H37Rv ATCC 27294 infected in Balb/c mouse assessed as reduction in bacterial load in spleen at 50 mg/kg, po qd administered five days in a week starting 2 weeks post challenge measured after 3 weeks relative to DMSO-treated control; type: functional; outline: as §1
# [15] = test system: Mycobacterium tuberculosis; test: Antimycobacterial activity against Mycobacterium tuberculosis H37Rv ATCC 27294 infected in Balb/c mouse assessed as reduction in bacterial load in spleen at 50 mg/kg, po qd administered five days in a week starting 2 weeks post challenge measured after 10 weeks relative to DMSO-treated control; type: functional; outline: as §1
# [16] = test system: Mycobacterium tuberculosis; test: Antimycobacterial activity against Mycobacterium tuberculosis H37Rv ATCC 27294 infected in Balb/c mouse assessed as reduction in bacterial load in spleen at 100 mg/kg, po qd administered five days in a week starting 2 weeks post challenge measured after 10 weeks relative to DMSO-treated control; type: functional
# [17] = test system: Mycobacterium tuberculosis; test: Antimycobacterial activity against Mycobacterium tuberculosis H37Rv ATCC 27294 infected in Balb/c mouse assessed as reduction in bacterial load in spleen at 100 mg/kg, po qd administered five days in a week starting 2 weeks post challenge measured after 6 weeks relative to DMSO-treated control; type: functional; outline: as §1
# [18] = test system: Mycobacterium tuberculosis; test: Antimycobacterial activity against Mycobacterium tuberculosis H37Rv ATCC 27294 infected in Balb/c mouse assessed as reduction in bacterial load in lung at 100 mg/kg, po qd administered five days in a week starting 2 weeks post challenge measured after 6 weeks relative to DMSO-treated control; type: functional; outline: as §1
# [19] = test system: Mycobacterium tuberculosis; test: Antimycobacterial activity against Mycobacterium tuberculosis H37Rv ATCC 27294 infected in Balb/c mouse assessed as reduction in bacterial load in spleen at 25 mg/kg, po qd administered five days in a week starting 2 weeks post challenge measured after 3 to 6 weeks relative to untreated control; type: functional, organism-based; set-up: dose 25 mg/kg; outline: as §1
# [20] = test system: Mycobacterium tuberculosis; test: Antimycobacterial activity against Mycobacterium tuberculosis H37Rv ATCC 27294 infected in Balb/c mouse assessed as reduction in bacterial load in spleen at 100 mg/kg, po qd administered five days in a week starting 2 weeks post challenge measured after 3 weeks relative to DMSO-treated control; type: functional; outline: as §1
# [21] = test system: Mycobacterium tuberculosis; test: Antimycobacterial activity against Mycobacterium tuberculosis H37Rv ATCC 27294 infected in Balb/c mouse assessed as reduction in bacterial load in lung at 100 mg/kg, po qd administered five days in a week starting 2 weeks post challenge measured after 10 weeks relative to DMSO-treated control; type: functional; outline: as §1
SMILES,MIC99 [1],Activity (THP-1),further results
O=C(N/N=C/c1ccc(OCCn2cc(-c3ccccc3)nn2)cc1)c1ccncc1,0.39 µM,> 50 µM,–
CCC(=O)OCc1cn(CCOc2ccc(/C=N/NC(=O)c3ccncc3)cc2)nn1,0.78 µM,> 50 µM,–
Cc1ccc(OCc2cn(CCCOc3ccc(/C=N/NC(=O)c4ccncc4)cc3)nn2)cc1,0.78 µM,> 50 µM,–
CC(C)n1cc(COc2ccc(/C=N/NC(=O)c3ccncc3)cc2)nn1,0.78 µM,> 50 µM,–
Cc1ccc(OCc2cn(CCOc3ccc(/C=N/NC(=O)c4ccncc4)cc3)nn2)cc1,0.39 µM,> 50 µM,–
O=C(N/N=C/c1ccc(OCCn2cc(COc3ccccc3)nn2)cc1)c1ccncc1,0.39 µM,> 50 µM,–
CCCCn1cc(COc2ccc(/C=N/NC(=O)c3ccncc3)cc2)nn1,0.39 µM,> 50 µM,–
NNC(=O)c1ccncc1 [ISONIAZID],0.39 µM,–,log10cfu [2]: 4; log10cfu [3]: 3.38; log10cfu [4]: 3.68; log10cfu [5]: 2.59; log10cfu [6]: 2.66; log10cfu [7]: 1.22
O=C(N/N=C/c1ccc(OCCn2cc(-c3ccccn3)nn2)cc1)c1ccncc1,0.39 µM,> 50 µM,–
O=C(N/N=C/c1ccc(OCc2cn(Cc3ccccc3)nn2)cc1)c1ccncc1,0.78 µM,> 50 µM,–
CCCCCn1cc(COc2ccc(/C=N/NC(=O)c3ccncc3)cc2)nn1,0.39 µM,> 50 µM,–
CCC(=O)OCc1cn(CCCOc2ccc(/C=N/NC(=O)c3ccncc3)cc2)nn1,0.78 µM,> 50 µM,–
O=C(N/N=C/c1ccc(OCCn2cc(CO)nn2)cc1)c1ccncc1,0.78 µM,> 50 µM,–
O=C(N/N=C/c1ccc(OCCCn2cc(COc3ccc(Cl)cc3)nn2)cc1)c1ccncc1,0.78 µM,> 50 µM,–
O=C(N/N=C/c1ccc(OCCCn2cc(CO)nn2)cc1)c1ccncc1,0.78 µM,> 50 µM,–
CCCCc1cn(CCOc2ccc(/C=N/NC(=O)c3ccncc3)cc2)nn1,0.78 µM,> 50 µM,–
O=C(N/N=C/c1ccc(OCCn2cc(C3(O)CCCCC3)nn2)cc1)c1ccncc1,0.39 µM,> 50 µM,–
O=C(N/N=C/c1ccc(OCCn2cc(COc3ccc(Cl)cc3)nn2)cc1)c1ccncc1,0.195 µM,> 50 µM,log10cfu [8]: 1.5; log10cfu [9]: 2.15; Activity [10]: inactive; Activity [11]: inactive; Ratio [12]: 2; log10cfu [13]: 0.02; log10cfu [14]: 1.08; log10cfu [15]: 3.31; log10cfu [16]: 2.58; log10cfu [17]: 2.58; log10cfu [18]: 0.82; Activity [19]: inactive; log10cfu [20]: 1.46; log10cfu [21]: 0.91
CCCc1cn(CCCOc2ccc(/C=N/NC(=O)c3ccncc3)cc2)nn1,0.78 µM,> 50 µM,–
CCCn1cc(COc2ccc(/C=N/NC(=O)c3ccncc3)cc2)nn1,0.78 µM,> 50 µM,–
CCCCc1cn(CCCOc2ccc(/C=N/NC(=O)c3ccncc3)cc2)nn1,0.39 µM,> 50 µM,–
O=C(N/N=C/c1ccc(OCCCn2cc(COc3ccccc3)nn2)cc1)c1ccncc1,0.39 µM,> 50 µM,–
O=C(N/N=C/c1ccc(OCCCn2cc(C3(O)CCCCC3)nn2)cc1)c1ccncc1,0.78 µM,> 50 µM,–
CO[C@H]1/C=C/O[C@@]2(C)Oc3c(C)c(O)c4c(O)c(c(/C=N/N5CCN(C)CC5)c(O)c4c3C2=O)NC(=O)/C(C)=C\C=C\[C@H](C)[C@H](O)[C@@H](C)[C@@H](O)[C@@H](C)[C@H](OC(C)=O)[C@@H]1C [RIFAMPIN],–,–,log10cfu [13]: 1.93; log10cfu [17]: 3.31; log10cfu [18]: 2.8; log10cfu [20]: 1.76; log10cfu [21]: 6.14
